Experiment [1] concerns Mycobacterium leprae. Briefly: Inhibition of Mycobacterium leprae recombinant DNA gyrase expressed in Escherichia coli assessed as inhibition of pBR322 DNA supercoiling. The essentials: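 His-tagged M. leprae GyrA and GyrB were expressed separately in E. coli, purified by nickel chelate chromatography, and reconstituted (1 U gyrase). Substrate was 0.4 μg relaxed pBR322 in 40 mM Tris-HCl pH 7.5, 25 mM KCl, 20 mM Mg acetate, 2 mM spermidine, 4 mM DTT, tRNA, BSA, and 3 mM ATP, run 1 h at 30°C.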

Experiment [2] relates to Mycobacterium leprae. Briefly: Antibacterial activity against Mycobacterium leprae at 5 ug/mL after 11 to 18 days. The experiment is classed as functional.
For experiment [3], the system named is Mycobacterium leprae. Briefly: Antibacterial activity in Mycobacterium leprae infected mouse foot-pad model assessed as parasite killing at >150 mg/kg/day after 9 months. The experiment is classed as functional.
Experiment [4] has as its system Mycobacterium leprae. Briefly: Effect on Mycobacterium leprae recombinant DNA gyrase expressed in Escherichia coli assessed as enhancement of supercoiled pBR322 DNA cleavage.
In experiment [5] the test system is Mycobacterium leprae. Briefly: Antibacterial activity in Mycobacterium leprae infected mouse foot-pad model assessed as parasite killing at 150 mg/kg/day after 9 months. The experiment is classed as functional.
Experiment [6] deals with Mycobacterium leprae. Briefly: Antibacterial activity in Mycobacterium leprae infected mouse foot-pad model assessed as parasite killing at >300 mg/kg/day after 9 months. The experiment is classed as functional.
For experiment [7], the system named is Mycobacterium leprae. Briefly: Antibacterial activity in Mycobacterium leprae infected mouse foot-pad model assessed as parasite killing at 25 mg/kg/day after 9 months. In kind it is functional.
The test system of experiment [8] is Mycobacterium leprae. Briefly: Antibacterial activity in Mycobacterium leprae infected mouse foot-pad model assessed as parasite killing at 15 mg/kg/day after 9 months. The experiment is classed as functional.
Experiment [9] deals with Mycobacterium leprae. Briefly: Antibacterial activity in Mycobacterium leprae infected mouse foot-pad model assessed as parasite killing at 50 mg/kg/day after 9 months. In kind it is functional.

Results on 13 compounds are retold here after ChEMBL document CHEMBL1145475, “Expression and purification of an active form of the Mycobacterium leprae DNA gyrase and its inhibition by quinolones” (Antimicrob Agents Chemother, 2007).

Calls of active or inactive are those of the source. No cut-off for these calls is given here.

Take `O=C(O)c1cn(C2CC2)c2cc(N3CCNCC3)c(F)cc2c1=O` [CIPROFLOXACIN]: the half-maximal inhibitory concentration (IC50) in experiment [1] came to 3.5 µg/mL. The Activity in experiment [2] was 32; in experiment [3] it was over 99%.

With `NC1CCN(c2c(F)cc3c(=O)c(C(=O)O)cn(C4CC4)c3c2Cl)C1` (stereo not drawn) [CLINAFLOXACIN], in experiment [1], the IC50 came out at 3 µg/mL. For the same compound, in [4], the CC25 amounted to 0.6 µg/mL.

For `C[C@H]1NCc2cc(-c3ccc4c(=O)c(C(=O)O)cn(C5CC5)c4c3OC(F)F)ccc21` [GARENOXACIN], the IC50 in experiment [1] came out at 3.5 µg/mL. In experiment [4], the CC25 was 3 µg/mL.

On to `COc1c(N2CCNC(C)C2)c(F)cc2c(=O)c(C(=O)O)cn(C3CC3)c12` (stereo not drawn) [GATIFLOXACIN], for which the concentration for half-maximal inhibition (IC50) in experiment [1] is 2 µg/mL. For the same compound, in experiment [4], the CC25 turned out to be 1 µg/mL.

As to `C[C@H]1COc2c(N3CCN(C)CC3)c(F)cc3c(=O)c(C(=O)O)cn1c23.C[C@H]1COc2c(N3CCN(C)CC3)c(F)cc3c(=O)c(C(=O)O)cn1c23.O` [LEVOFLOXACIN], the concentration for half-maximal inhibition (IC50) in experiment [1] came to 7 µg/mL. In experiment [4], the CC25 turned out to be 3 µg/mL.

In the case of `COc1c(N2C[C@@H]3CCCN[C@@H]3C2)c(F)cc2c(=O)c(C(=O)O)cn(C3CC3)c12` [MOXIFLOXACIN], the Activity in experiment [5] was over 99%.

As to `CCn1cc(C(=O)O)c(=O)c2ccc(C)nc21` [NALIDIXIC ACID], the half-inhibitory concentration (IC50) in [1] was found to be 300 µg/mL. In experiment [4], the outcome was inactive.

Regarding `CC1COc2c(N3CCN(C)CC3)c(F)cc3c(=O)c(C(=O)O)cn1c23` (stereo not drawn) [OFLOXACIN], the Activity is recorded as over 99% in [5] and 20 in experiment [2]. Besides, in experiment [1], the 50% inhibitory concentration (IC50) came to 10 µg/mL. Besides, the CC25 in [4] is 10 µg/mL.

Take `CCn1cc(C(=O)O)c(=O)c2cc3c(cc21)OCO3` [OXOLINIC ACID]: the concentration for half-maximal inhibition (IC50) in experiment [1] came out at 170 µg/mL. Also, the result in experiment [4] was inactive.

With `CCn1cc(C(=O)O)c(=O)c2cc(F)c(N3CCN(C)CC3)cc21` [PEFLOXACIN], the IC50 in experiment [1] is 23 µg/mL. Moreover, the Activity was 29 in experiment [2] and over 99% in experiment [6].

For the compound `N[C@@H]1CN(c2c(F)cc3c(=O)c(C(=O)O)cn([C@@H]4C[C@@H]4F)c3c2Cl)CC12CC2` [SITAFLOXACIN ANHYDROUS], the IC50 in experiment [1] worked out at 1 µg/mL. The Activity in experiment [7] is reported as over 99%. In addition, the CC25 in experiment [4] worked out at 0.5 µg/mL.

With `C[C@@H]1CN(c2c(F)c(N)c3c(=O)c(C(=O)O)cn(C4CC4)c3c2F)C[C@H](C)N1` [SPARFLOXACIN], the Activity in [8] is over 99%. In addition, the IC50 in experiment [1] worked out at 5 µg/mL. Besides, the CC25 in experiment [4] turned out to be 1 µg/mL.

`CC1CN(c2cc3c(cc2F)c(=O)c(C(=O)O)cn3-c2ccc(F)cc2F)CCN1` (stereo not drawn) [TEMAFLOXACIN]: the values for the Activity in [9] and in experiment [2] were over 99% and 29, respectively. For the same compound, the IC50 in [1] is 26 µg/mL. In addition, the CC25 in [4] came to 11 µg/mL.

For orientation: IC50 means the concentration at which inhibition is half-maximal.
